The results in this text go back to ChEMBL document CHEMBL1148721 (J Med Chem, 2007).

Experiment [1] is described as follows: Displacement of [3H]muscimol from GABAA receptor in rat brain membrane. In kind it is cell membranes. A digest of the protocol:
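Native GABAA receptor affinity was measured by [3H]muscimol binding to rat brain membranes. Ki was calculated from pKi; ≥3 experiments in duplicate.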
A general note: In a radioligand displacement assay an active substance lowers the binding of a labelled ligand.

A short description of experiment [2]: Agonist activity at human GABA alpha-1-beta-2-gamma-2s receptor expressed in Xenopus oocytes by two electrode voltage-clamp assay. The class given is functional, cell-based. The conditions noted are these: Oocyte. For orientation: In two-electrode clamp one electrode senses voltage and the other passes current.
Experiment [3] is described as follows: Agonist activity at human GABAC rho 1 receptor expressed in HEK293 cells by FMP assay. The class given is functional, cell-based. Conditions: for EC50: Homo sapiens, HEK293.
A short description of experiment [4]: Agonist activity at GABAC rho 1 receptor expressed in tsA-201 cells by FMP assay. In kind it is functional, cell-based. The conditions noted are these: Homo sapiens, tsA201.
The nature of experiment [5]: Agonist activity at human GABAC rho 1 receptor expressed in HEK293 cells by Whole-cell patch-clamp technique. The class given is functional, cell-based. For orientation: In patch-clamp work, channel activity is measured electrically.
Experiment [6] deals with GABA A receptor alpha-1/beta-2/gamma-2 (Rattus norvegicus). In words: Agonist activity at GABA alpha-1-beta-2-gamma-2 receptor expressed in HEK293 cells by Whole-cell patch-clamp technique.
A further experiment can be described thus: cells. The conditions noted are these: HEK293. The class given is functional, cell-based.
Experiment [7] is described as follows: Agonist activity at GABAC rho 1 receptor S168T mutant expressed in tsA-201 cells by FMP assay. The conditions noted are these: Homo sapiens, tsA201. The class given is functional, cell-based.
Experiment [8] in a line: Agonist activity at human GABAC rho 1 receptor expressed in HEK293 cells by FMP assay relative to GABA. In kind it is functional. A digest of the protocol:
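Stable human ρ1 HEK293 clone kept in 1 mg/mL G-418 and plated on poly-D-lysine plates for 16-24 h. Dye loading for 30 min at 37 °C in HBSS + 20 mM HEPES pH 7.4. Emission at 560 nm (excitation 530 nm) recorded before and up to 1 min after agonist. Concentration-response curves built from maximal responses; Rmax given as % of GABA; duplicates, ≥3 experiments.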

Experiment [9] in a line: Agonist activity at human GABAC rho 1 receptor expressed in HEK293 cells by Whole-cell patch-clamp technique relative to GABA. The class given is functional. A digest of the protocol: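 HEK293 cells cotransfected with human ρ1 plus GFP (Targefect) and recorded 20-72 h later by whole-cell patch clamp at -60 mV, 20-22 °C. Bath solution: 140 mM NaCl, HEPES, pH 7.35. Agonists applied by gravity-fed multibarrel perfusion. Hill equation fitted to obtain EC50, nH and Imax; maximal response as % of GABA; ≥5 cells.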

A short description of experiment [10]: Agonist activity at GABAC rho 1 receptor expressed in tsA-201 cells by FMP assay relative to GABA. In kind it is functional, Homo sapiens. A digest of the protocol:
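Human ρ1 (WT) transiently expressed in tsA-201 cells via Polyfect, plated on poly-D-lysine plates 16-24 h post-transfection and assayed next day. Cells loaded with membrane potential dye in HBSS + 20 mM HEPES pH 7.4, 30 min at 37 °C. Fluorescence read (ex 530/em 560 nm) before and up to 1 min after agonist addition. Rmax expressed as % of GABA maximal response; ≥3 experiments in duplicate.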

Experiment [11] can be described thus: Antagonist activity at human GABAc rho 1 receptor expressed in HEK293 cells by FMP assay. In kind it is functional, cell-based. A digest of the protocol: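 Stable HEK293 line expressing human ρ1 (selected under G-418). Antagonist included with the loading dye in HBSS/20 mM HEPES pH 7.4 for 30 min at 37 °C, then agonist added. Fluorescence (ex 530/em 560 nm) read up to 1 min. Ki from inhibition curves by the Cheng-Prusoff relation using agonist concentration and EC50; duplicates, at least three experiments.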

Experiment [12] in a line: Agonist activity at GABAC rho 1 receptor S168T mutant expressed in tsA-201 cells by FMP assay relative to GABA. The class given is functional, Homo sapiens. A digest of the protocol: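 tsA-201 cells transiently transfected with human ρ1 Ser168Thr cDNA, plated on poly-D-lysine after 16-24 h and assayed the next day. Cells loaded with membrane potential dye in HBSS/20 mM HEPES pH 7.4 for 30 min at 37 °C. Fluorescence (ex 530/em 560 nm) read up to 1 min after agonist addition. Rmax given as % of GABA maximum at the same receptor; duplicates, at least three experiments.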

Experiment [13] is described as follows: Agonist activity at rat GABA alpha-1-T129S-beta-2-gamma-2 receptor mutant expressed in HEK293 cells by Whole-cell patch-clamp technique relative to GABA. In kind it is functional. A digest of the protocol:
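Rat α1(Thr129Ser) with β2 and γ2S (1:1:2) transiently co-transfected with a GFP plasmid into HEK293 cells; whole-cell patch-clamp 20-72 h after transfection at 20-22 °C, clamp usually -60 mV, extracellular solution pH 7.35. Agonist applied by perfusion pipette. Hill-equation fit gives EC50 and Imax; maximal response as % of GABA maximum; at least five cells.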

By Ki is commonly meant the equilibrium dissociation constant of an inhibitor or competing ligand from its target. A low value points to a stronger hold on the target. One may read the EC50 as the midpoint of the concentration-response curve. As to `O=C(O)Cc1c[nH]c(Cl)n1`, the Ki in [1] was more than 100 µM. The EC50 in experiment [2] was more than 1000 µM.
The molecule `Cc1nc(CC(=O)O)c[nH]1` registered a Ki in experiment [1] of more than 100 µM. Besides, the EC50 in [3] was more than 1000 µM.
`Cc1[nH]cnc1CC(=O)O` gave a Ki in experiment [1] of 67 µM. Besides, the “Log Ki” value in experiment [1] is listed as -4.2. For the same molecule, the 50% effective concentration (EC50) is 22 µM in [3]; 11 µM in [4] (read-out: EC50); 10 µM in [4] (read-out: Log EC50 (converted)); 31 µM in experiment [5] (read-out: EC50); 31.6 µM in [5] (read-out: Log EC50 (converted)); more than 1000 µM in [6]. Also, the EC50 (in the experiment “cells” (read-out: EC50); in [7] (read-out: EC50); in experiment [2]) was more than 1000 µM each time. Further, the RUmax amounted to 95% in experiment [8], 66% in experiment [9] and 106% in [10].
On to `O=C(O)Cc1[nH]cnc1-c1ccccc1`, for which, in experiment [1], the Ki was more than 100 µM. Also, the EC50 in experiment [3] is 420 µM; in experiment [4] (read-out: EC50), 140 µM; in [4] (read-out: Log EC50 (converted)), 158 µM; in experiment [7] (read-out: EC50), more than 3000 µM; in [2], more than 1000 µM. For the same molecule, the RUmax in [8] came to 98%; in experiment [10], 131%.
In the case of `Cc1cccc(-c2nc[nH]c2CC(=O)O)c1`, the inhibitory constant (Ki) in [1] is more than 100 µM. The molecule also showed an EC50 in [3] of more than 1000 µM.
With `CC1N=C(CC(=O)O)C(c2ccccc2)=N1` (stereo unspecified), the Ki in experiment [1] was more than 100 µM. The EC50 in [3] and in experiment [2] was more than 1000 µM each time.
In turn, `Cc1ccccc1-c1nc[nH]c1CC(=O)O` registered a Ki in experiment [1] of more than 100 µM. The molecule also had an EC50 in experiment [3] of more than 1000 µM.
As for `Cc1ccc(-c2nc[nH]c2CC(=O)O)cc1`, the Ki in experiment [1] was more than 100 µM. Moreover, the EC50 was 240 µM in experiment [3], 220 µM in [4] (read-out: EC50), 200 µM in experiment [4] (read-out: Log EC50 (converted)) and more than 3000 µM in experiment [7] (read-out: EC50). In addition, the RUmax worked out at 111% in [8] and 127% in experiment [10].
On to `O=C(O)Cc1[nH]cnc1I`, for which the Ki in [1] is more than 100 µM. In addition, the EC50 in [3] was more than 1000 µM.
On to `O=C(O)Cc1[nH]cnc1-c1ccc(F)cc1`, for which the Ki in [1] was more than 100 µM. Besides, the EC50 was 210 µM in experiment [3], 330 µM in experiment [4] (read-out: EC50), 316 µM in experiment [4] (read-out: Log EC50 (converted)) and more than 3000 µM in experiment [7] (read-out: EC50). For the same molecule, the results for the RUmax in experiment [8] and in experiment [10] were 115% and 94%, respectively.
As for `O=C(O)Cc1[nH]c(Cl)nc1-c1ccccc1`, in experiment [1], the Ki was more than 100 µM. The EC50 in experiment [3] was more than 1000 µM.
On to `O=C(O)Cc1c[nH]c(-c2ccccc2)n1`, for which the Ki in [1] was more than 100 µM. In experiment [3], this molecule yielded an EC50 of more than 1000 µM.
In turn, `CP(=O)(O)C1=CCNCC1` displayed a Ki in [3] (hek293) of 1.3 µM.
As to `Oc1noc2c1CCNC2` [GABOXADOL], in experiment [11], the Ki worked out at 100 µM and the “Log Ki” value is recorded as -4.
Regarding `NCCCC(=O)O` [GAMMA-AMINOBUTYRIC ACID], the RUmax in experiment [12], in experiment [13], in experiment [8], in experiment [9] and in [10] was 100% each time.
On to `O=C(O)Cc1c[nH]cn1` [IMIDAZOLE ACETIC ACID], for which the RUmax stood at 10% in experiment [12]; 39% in [13]; 32% in experiment [8]; 7.5% in experiment [9]; 37% in experiment [10]. The molecule further returned a Ki in experiment [1] of 0.65 µM. Also, the “Log Ki” value in experiment [1] was -6.2. Besides, the EC50 in [3] was 13 µM; in [4] (read-out: EC50), 5.5 µM; in [4] (read-out: Log EC50 (converted)), 5.01 µM; in experiment [5] (read-out: EC50) it was 5.5 µM; in experiment [5] (read-out: Log EC50 (converted)), 5.5 µM; in “cells” (read-out: EC50), 20 µM. The EC50 was 20 µM in “cells” (read-out: Log EC50 (converted)) and 100 µM in [7] (read-out: EC50).
`O=C(O)C1=CCNCC1` [ISOGUVACINE] displayed an EC50 in experiment [3] of 67 µM. In [8], this molecule gave an RUmax of 97%.
For the molecule `NCc1cc(O)no1` [MUSCIMOL], the RUmax was found to be 96% in experiment [12], 101% in [8] and 104% in experiment [10]. The EC50 in experiment [3] is 2.2 µM; in [4] (read-out: EC50), 0.62 µM; in experiment [4] (read-out: Log EC50 (converted)) it was 0.631 µM; in experiment [7] (read-out: EC50), 24 µM; in experiment [7] (read-out: Log EC50 (converted)) it was 25.1 µM.
